Assay outcomes: PubChem BioAssay, several laboratories
CHOP UPR activ: activators of apoptotic arm of unfolded protein response (CHOP) | CHO-CHOP luciferase reporter, UPR activation, luminescence; percent of tunicamycin response over DMSO baseline | AID 449763 | activation, % at 10 µM | actives 0.34% (n = 330,000);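 active = at 10 µM dose, activation of 40% or more, normalized to positive control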
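Test system: CHO-CHOP cells, stable luciferase reporter of PERK-eIF2a-CHOP signalling | Quantity: 500 CHO-CHOP cells per well | Buffer or medium: F12 plus 10% serum | Compound dosing: 10 µM single point, 0.5% DMSO | Schedule: 6 h compound treatment, 37 °C | Signal: Luciferase luminescence | Control set: Tunicamycin high control, DMSO low control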
XBP1 UPR activ: adaptive UPR (XBP1) activation | CHO-XBP1 luciferase reporter, IRE1-XBP1 UPR activation, luminescence; percent of tunicamycin response, DMSO as zero | activation, % at 20 µM | actives 0.33% (n = 330,000) | AID 463104;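 active = versus positive control, 20 µM dose yields 30% or more activation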
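Material: CHO-XBP1 cells stably carrying IRE1-XBP1-driven luciferase reporter | Medium: F12 with 10% serum | Compound dosing: 20 µM single concentration, DMSO 1% | Incubation: Overnight seeding at 37 °C, 6 h compound treatment at 37 °C | Detection: Steady-Glo luminescence read | Read-out basis: % activation of reporter signal versus tunicamycin and DMSO controls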
MPTP inh: inhibitors of mitochondrial permeability transition pore. isolated mouse mitochondria, Ca2+ swelling absorbance, 30 min. inhibition, % at 10 µM. actives 1.4% (n = 360,000). AID 602449;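 active = inhibition of 50% or more, scaled per plate between neutral and stimulator controls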
aDG glyco act: alpha-DG glycosylation activation; Pro5-aDG cells, alpha-DG glycosylation AlphaScreen (IIH6); 0% Pro5, 100% B10-LARGE cell signal; activation, % at 10 µM; actives 0.22% (n = 360,000); AID 624168;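 active = activation of at least 8% versus controls, or a plate z-score of at least 8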;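 note: Pro5 are CHO cells carrying HIG-tagged alpha-DG that lacks glycosylation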
CHOP inh: CHOP inhibition in unfolded protein response; CHO-K1 CHOP-promoter luciferase, tunicamycin-induced, 15-18 h; inhibition, % at 10 µM; actives 3.8% (n = 220,000);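 active = compounds that reduced the stress-induced luciferase reporter signal by more than about 70% of percent inhibition, limit read from the data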
NR3A LBD binder: modulators (binders) of human NR3A ligand-binding domain; actives 2.5% (n = 340,000); Tm shift relative to glycine control, % at 25 µM; NR3A LBD differential scanning fluorimetry, Tm shift; 0% = protein alone, 100% = glycine-bound protein;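 active = melting temperature shift of at least 10% of the positive control shift, at one fixed dose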
Hits are given with their value; n = inactive; x = no result shown. The list is not random: actives were taken first. Their share in the collection is about 5.6%.

SMILES | CHOP UPR activ | XBP1 UPR activ | MPTP inh | aDG glyco act | CHOP inh | NR3A LBD binder
CCOC(=O)c1c(NC(=O)Cn2cnc([N+](=O)[O-])n2)sc2c1CCCC2 | n | n | n | n | 75 | n
O=C(Nc1ccc(S(=O)(=O)NC2=NCCCCC2)cc1)c1cc(S(=O)(=O)N2CCOCC2)ccc1F | n | n | n | n | x | 22
O=S(=O)(NCCc1csc(-c2ccc(C(F)(F)F)cc2)n1)c1ccc2c(c1)OCCO2 | n | n | n | n | 81 | n
Cc1cc(NC(=O)Cn2nnc(-c3ccccc3N)n2)no1 | n | n | n | n | n | 25.5
COC(=O)c1ccc(-c2nc3cc(Cl)c(N)cc3s2)cc1 | n | n | n | n | n | n
Cc1nc2ccc(NS(=O)(=O)c3ccc(F)c(F)c3)cc2s1 | n | n | n | n | x | n
COc1cccc(NC(=O)c2ccc(NC(=O)C3CC(=O)OC34CCCCC4)cc2)c1 (stereo not given) | n | n | n | n | n | n
COc1ccccc1C(CC(=O)Nc1ccc(Cl)cc1)c1ccc(OC(C)C)cc1 (stereo not given) | n | n | n | n | n | 12
COc1ccc(Cn2cc(CN3CC(N4CCN(C5CCN(C)CC5)CC4)CS3(=O)=O)nn2)cc1 (stereo not given) | x | x | n | n | x | x
Cc1cc(Cl)ccc1OCC(=O)OCC(=O)Nc1ccc(F)c([N+](=O)[O-])c1 | x | x | n | n | n | 26
COc1cccc(NC(=O)CN(C)C(=O)c2oc3c(ccc4ccccc43)c2C)c1 | n | n | n | n | x | 17
Cc1cc(C)c(C)c(S(=O)(=O)N2CCC(C(=O)NC3=NCCS3)CC2)c1C | n | n | n | n | x | n
Cc1ccccc1NC(=O)N(O)C1(C#N)CCCCC1 | x | x | n | n | x | 15
Cc1ccc(O)c(CNCCNCc2cc(C)ccc2O)c1 | n | n | n | n | x | n
CCN(CC)C(=O)c1cn(-c2cccc(OC)c2)c(=O)c2ccccc12 | n | n | n | n | x | n
Cc1ccc(OCCSc2nc(NC(C)C)nc(NC(C)C)n2)cc1 | n | n | n | n | n | 23
O=c1cc(/N=C/c2coc3c(ccc4ccccc43)c2=O)[nH]c(=S)[nH]1 | n | n | n | n | 79 | n
CCCCSC1(SCCCC)N=C(N)C2(C#N)C(c3ccccc3)NC(C)=C(C)C12C#N (stereo not given) | n | n | n | n | 76 | n
CC(C)(C)c1cc(NCc2ccccn2)n2ncc(-c3ccc(Cl)cc3)c2n1 | n | n | n | n | n | 13
O=C(Nc1ccccc1)N(Cc1ccccc1)CC(O)C(F)(F)F (stereo not given) | n | n | n | n | n | n
CCC(=O)C1CCCN(C(=O)CCc2nnc(-c3ccc(C(C)=O)s3)o2)C1 (stereo not given) | n | n | n | n | x | n
CC(C)CN(C(=O)c1cccc(Cl)c1)c1c(N)n(Cc2ccccc2)c(=O)[nH]c1=O | n | n | n | n | x | n
COc1cc(N=c2ssnc2Cl)cc(OC)c1OC | n | n | n | n | 94 | n
BrC(/C=N/Nc1nc(N2CCOCC2)nc(N2CCOCC2)n1)=C/c1ccccc1 | n | n | n | n | 82 | n
Cc1cc(-c2ccccc2)nc(N/N=C/c2ccc(O)cc2O)n1 | n | n | n | n | x | 11
SMILES | CHOP UPR activ | XBP1 UPR activ | MPTP inh | aDG glyco act | CHOP inh | NR3A LBD binder
Cn1c(SCC(=O)NC2CCCc3ccccc32)nnc1C1CC1 (stereo not given) | n | n | n | n | x | n
Nc1cc(OCC(F)(F)F)cc([N+](=O)[O-])c1 | n | n | n | n | n | n
COc1ccccc1/C=C(\C#N)C(=O)c1cccn1C | n | n | n | n | x | n
Cc1c(NC(=O)c2cccc(NC(=O)Cc3ccc(F)cc3)c2)c(=O)n(-c2ccccc2)n1C | n | n | n | n | x | n
COc1cccc2sc(Nc3nnc(-c4ccccc4Cl)o3)nc12 | n | n | n | n | x | n
CC(C)CN(C(=O)CCCOc1ccc(Cl)cc1Cl)c1c(N)n(Cc2ccccc2)c(=O)[nH]c1=O | n | n | n | n | x | n
CN(Cc1ccc2nsnc2c1)C(=O)C1CCC(=O)N(CCc2ccccc2)C1 (stereo not given) | x | x | n | n | x | x
COc1ccccc1NC(=O)c1cc(S(=O)(=O)N2CCCCCC2)ccc1F | n | n | n | n | x | n
COCC(=O)Nc1cc(C)cn(Cc2ccccc2Cl)c1=O | n | n | n | n | x | n
S=C(Nc1ccccc1)Nc1ccc2cn[nH]c2c1 | n | n | n | n | n | n
CC1=CSC2=NC(=O)/C(=C\c3cccn3-c3ccccc3)C(=N)N12 | n | n | n | n | n | n
O=c1c2ccccc2nc2n1-c1ccccc1CCC2 | n | n | n | n | n | n
CC1CCN(CCOc2ccc(OCc3ccccc3)cc2)CC1 | n | n | n | n | n | n
O=C(Nc1nc2ccc(F)cc2s1)c1cccs1 | n | n | n | n | n | 16
COc1cc2c(cc1NC(=O)CSc1nc3ccccc3[nH]1)oc1ccccc12 | n | n | n | n | 95 | 14
COc1ccc(-c2nnc(SCC(=O)N3CCCC3=O)n2N)cc1OC | n | n | n | n | x | 18.8
C=CCNC1=C(Cl)C(=O)c2ccccc2C1=O | n | n | n | 9.7 | n | n
COc1ccc(N=N/C(=C\O)C(=O)c2cccs2)cc1 | n | n | n | n | 72 | n
CCOC(=O)C[C@H]1c2ccccc2S(=O)(=O)N1Cc1ccc(Cl)cc1 | n | n | n | n | x | 13
COCc1cc(C)nc(N/N=C/c2ccc(Cl)c(Cl)c2)c1C#N | n | n | n | n | n | n
CCOC(=O)c1sc(NC(=O)c2cccc(S(=O)(=O)N3CCN(C)CC3)c2)cc1C | n | n | n | n | n | n
COc1ccc(S(=O)(=O)n2nc(OCc3cccs3)cc2N)cc1 | n | n | n | n | n | n
Cc1cc2[nH]c3c4ccccc4nc(C)c3c2cc1C | x | x | n | n | x | 10
CC1=Nc2ccc(C)cc2/C1=C/c1c(N)n2c(S(=O)(=O)C(C)C)nsc2nc1=O | x | x | n | n | n | 18
Cc1ccc(S(=O)(=O)N/N=C\c2cn(CC(N)=O)c3ccccc23)cc1 | n | n | n | n | x | n
SMILES | CHOP UPR activ | XBP1 UPR activ | MPTP inh | aDG glyco act | CHOP inh | NR3A LBD binder
NNC(=S)Nc1c(F)cc(F)cc1Br | n | n | n | n | n | n
CCC(C)c1ccccc1NC(=O)CN1CCN(C/C=C/c2ccccc2)CC1 (stereo not given) | n | n | n | n | 75 | n
CSc1nc2cc3c(cc2n1C(=O)c1ccc(C)cc1)OCCO3 | n | n | n | n | 90 | n
COc1ccc(-c2csc(C(C)(O)c3ccc(F)c(F)c3)n2)cc1 (stereo not given) | x | x | n | n | x | x
COc1cccc(CC(=O)NNC(=O)c2c(-c3ccccc3)noc2C)c1 | n | n | n | n | n | n
Cc1noc(C)c1C(=O)OCC(=O)NC(=O)NC12CC3CC(CC(C3)C1)C2 | n | n | n | n | 81 | n
